The source made the active and inactive calls. The calls are words filed in the database; no cut-off is given here.

The subject of series [1] is Sonchus arvensis. Put plainly: Phytotoxicity against Sonchus arvensis (field sow-thistle) assessed as area of lesions at 1 mg/ml at 20 degC for 4 days. In kind it is functional. In outline:
(§1)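 Whole plants grown one per pot in 1:1 sand/peat at 20 °C, 12 h light/dark, until about seven leaves. One leaflet detached, placed abaxial side up on 0.4% water agar, epidermis cut (three cuts over 3 mm2). A 20 μL drop of metabolite (5% MeOH in water) applied over cuts, kept at 20 °C, 12 h photoperiod. 3–4 replicates, randomized; 5% MeOH control; lesion area in mm2.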

Series [2] relates to Lathyrus sativus. Put plainly: Phytotoxicity against Lathyrus sativus assessed as area of lesions at 1 mg/ml at 20 degC for 4 days. The note with it: in vivo, 96 h. The class given is organism-based. In a few lines:
as §1

Series [3] has as its system Lupinus albus. As to the kind of experiment: Phytotoxicity against Lupinus albus assessed as area of lesions at 1 mg/ml at 20 degC for 4 days. Particulars: in vivo, 96 h. In kind it is organism-based. In outline: as §1
Series [4] concerns Pisum sativum. As to the kind of experiment: Phytotoxicity against Pisum sativum (pea)assessed as area of lesions at 1 mg/ml at 20 degC for 4 days. The class given is organism-based. Particulars: lathyrus oleraceus, in vivo, 96 h. In outline:
as §1

The subject of series [5] is Medicago truncatula. As to the kind of experiment: Phytotoxicity against Medicago truncatula assessed as area of lesions at 1 mg/ml at 20 degC for 4 days. Particulars: in vivo, 96 h. The class given is organism-based. In outline: as §1
Series [6] deals with Chenopodium album. Put plainly: Phytotoxicity against Chenopodium album assessed as area of lesions at 1 mg/ml at 20 degC for 4 days. In kind it is functional. In a few lines: as §1
In series [7] the test system is Vicia faba. As to the kind of experiment: Phytotoxicity against Vicia faba assessed as area of lesions at 1 mg/ml at 20 degC for 4 days. In kind it is organism-based. Particulars: in vivo, 96 h. In outline:
as §1

The test system of series [8] is Pisum fulvum. Put plainly: Phytotoxicity against Pisum fulvum assessed as area of lesions at 1 mg/ml at 20 degC for 4 days. The class given is organism-based. Particulars: lathyrus fulvus, in vivo, 96 h. In a few lines: as §1
Series [9] concerns Phaseolus vulgaris. Put plainly: Phytotoxicity against Phaseolus vulgaris assessed as area of lesions at 1 mg/ml at 20 degC for 4 days. In kind it is organism-based. The note with it: in vivo, 96 h. In a few lines:
as §1

For series [10], the system named is Cirsium arvense. As to the kind of experiment: Phytotoxicity against Cirsium arvense (Canada thistle) assessed as area of lesions at 1 mg/ml at 20 degC for 4 days. The class given is functional. In outline:
as §1

Series [11] concerns Lens culinaris. As to the kind of experiment: Phytotoxicity against Lens culinaris assessed as area of lesions at 1 mg/ml at 20 degC for 4 days. The class given is organism-based. The note with it: in vivo, 96 h. In a few lines: as §1
Series [12] concerns Cicer arietinum. Put plainly: Phytotoxicity against Cicer arietinum assessed as area of lesions at 1 mg/ml at 20 degC for 4 days. The class given is organism-based. The note with it: in vivo, 96 h. In outline:
as §1

In the case of `CCC[C@H]1OC(=O)[C@H](O)CC/C=C/[C@H](O)[C@@H]1O` [HERBARUMIN II], the outcome in series [1], in series [6] and in series [10] was inactive. Besides, the Activity result in [2], in series [3], in [4], in series [5], in [7] and in [8] was “Non-toxic” in each case. Besides, the Activity entry in series [9], in series [11] and in series [12] was “Non-toxic” in each case.
Take `C/C=C/C=C/C(=O)O[C@H]1CC/C=C/[C@H](O)[C@H](O)[C@@H](CCC)OC1=O` [PINOLIDOXIN]: the Activity in series [1] is listed as 23.6 mm2; in [2] it was 41.9 mm2; in [3] it was 73.6 mm2; in [4], 45.5 mm2; in series [5], 49.2 mm2; in series [6] it was 47.8 mm2. Moreover, the Activity is listed as 7.2 mm2 in [7]; 21.5 mm2 in series [8]; 34 mm2 in series [9]; 25 mm2 in series [10]; 45.5 mm2 in series [11]; 9.1 mm2 in series [12].
For `CCC[C@H]1OC(=O)[C@@H](O)CC/C=C/[C@@H](O)[C@@H]1O` (relative stereo) [Pinolide], the outcome in series [1], in series [6] and in [10] was inactive. Also, the Activity entry in series [2], in series [3], in [4], in [5], in series [7] and in series [8] was “Non-toxic” in each case. The Activity entry in series [9], in series [11] and in [12] was “Non-toxic” throughout.
On to `CCC[C@H]1OC(=O)[C@@H](O)CC/C=C/[C@H](O)[C@@H]1O`, for which the outcome in series [1], in series [6] and in [10] was inactive. For the same molecule, the Activity entry in series [2], in [3], in series [4], in [5], in series [7] and in series [8] was “Non-toxic” throughout. Besides, the Activity entry in series [9], in series [11] and in series [12] was “Non-toxic” in each case.
